Data published in ChEMBL document CHEMBL2021809, “Synthesis, biological evaluation and molecular modeling study of pyrazole and pyrazoline derivatives as selective COX-2 inhibitors and anti-inflammatory agents. Part 2” (Bioorg Med Chem, 2012).

How the values were obtained:
[1] = target: T1, Prostaglandin G/H synthase 1 (Ovis aries, UniProt P05979); assay: Inhibition of ovine COX1 by enzyme immuno assay
T1 sequence (P05979 whole entry): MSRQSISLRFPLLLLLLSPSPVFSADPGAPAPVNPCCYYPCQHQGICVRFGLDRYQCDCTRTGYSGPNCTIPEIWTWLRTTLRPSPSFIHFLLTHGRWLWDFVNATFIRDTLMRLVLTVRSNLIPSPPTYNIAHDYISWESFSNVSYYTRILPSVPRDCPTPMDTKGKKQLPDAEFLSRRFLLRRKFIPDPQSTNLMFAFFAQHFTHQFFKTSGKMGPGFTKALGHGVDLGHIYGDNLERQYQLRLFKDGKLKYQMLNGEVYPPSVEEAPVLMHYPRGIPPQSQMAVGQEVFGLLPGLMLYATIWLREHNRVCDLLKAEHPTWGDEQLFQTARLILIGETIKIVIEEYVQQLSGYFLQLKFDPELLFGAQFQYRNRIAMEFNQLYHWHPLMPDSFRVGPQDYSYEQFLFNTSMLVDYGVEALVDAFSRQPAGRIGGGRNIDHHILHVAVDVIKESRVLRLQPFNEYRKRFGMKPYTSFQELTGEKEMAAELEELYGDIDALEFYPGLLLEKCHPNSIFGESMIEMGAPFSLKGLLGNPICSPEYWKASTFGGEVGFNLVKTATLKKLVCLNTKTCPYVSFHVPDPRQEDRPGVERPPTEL

Rattus norvegicus [2] = assay: Antiinflammatory activity in rat assessed as inhibition of carrageenan-induced foot paw edema at 100 mg/kg, ip measured after 2 hrs; format: functional; conditions: route intraperitoneal
Summary of the method: (§1)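 Edema was induced in the rat paw with carrageenan. The read-out was percent reduction of edema at 2 h for each single dose. Test doses were 100 and 200 mg/kg. The reference agent was given at 50 and 100 mg/kg ip.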

Rattus norvegicus [3] = assay: Antiinflammatory activity in rat assessed as inhibition of carrageenan-induced foot paw edema at 200 mg/kg, ip measured after 2 hrs; format: functional; conditions: route intraperitoneal; summary of the method: as §1
Rattus norvegicus [4] = assay: Antiinflammatory activity in ip dosed rat assessed as inhibition of carrageenan-induced foot paw edema measured after 2 hrs; format: functional
Rattus norvegicus [5] = assay: Antiinflammatory activity in rat assessed as inhibition of carrageenan-induced foot paw edema at 50 mg/kg, ip measured after 2 hrs; format: functional; conditions: route intraperitoneal; summary of the method: as §1

SMILES	IC50 [1]	inhibition in vivo at 100 mg/kg (Rattus norvegicus [2])	inhibition in vivo at 200 mg/kg (Rattus norvegicus [3])	ED50 (Rattus norvegicus [4])	inhibition in vivo at 50 mg/kg (Rattus norvegicus [5])
COc1ccc(/C=C(/C(=O)c2ccc(Cl)cc2)C(=O)C(F)(F)F)cc1OC	> 50 µM	38.7%	80.2%	321 µmol/kg	
O=C(O)Cc1ccccc1Nc1c(Cl)cccc1Cl [DICLOFENAC SODIUM]		87.3%		198 µmol/kg	48.7%
Cc1ccc(C2=NNC3(C2)C(=O)Nc2ccc(F)cc23)cc1 (centres undefined)	> 50 µM				
O=C(/C(=C/c1cccc([N+](=O)[O-])c1)C(=O)C(F)(F)F)c1ccc(Cl)cc1	> 50 µM	37.9%	80%	343 µmol/kg	
FC(F)(F)c1cc(/N=C/c2c(C(F)(F)F)nn(-c3ccccc3)c2-c2ccc(Cl)cc2)cc(C(F)(F)F)c1	> 50 µM	52%	89.3%	170 µmol/kg	
COc1ccc(/C=C(/C(=O)c2ccc(Cl)cc2)C(=O)C(F)(F)F)cc1	> 50 µM	26.3%	52.4%	528 µmol/kg	
O=C1Nc2ccc(F)cc2C12CC(c1ccc(Br)cc1)=NN2 (centres undefined)	> 50 µM				
O=C(/C(=C/c1ccc(O)cc1)C(=O)C(F)(F)F)c1ccc(Cl)cc1	> 50 µM	39.2%	78.9%	366 µmol/kg	
Cc1ccc(-c2cc(C(F)(F)F)nn2-c2ccc(S(N)(=O)=O)cc2)cc1 [CELECOXIB]		83%		185 µmol/kg	57%

Now from value to compound, other results behind:

IC50 [1]	SMILES	inhibition in vivo at 100 mg/kg (Rattus norvegicus [2])	inhibition in vivo at 200 mg/kg (Rattus norvegicus [3])	ED50 (Rattus norvegicus [4])	inhibition in vivo at 50 mg/kg (Rattus norvegicus [5])
> 50 µM	Oc1ccccc1/C=C1\C(c2ccc(Cl)cc2)=NN=C1C(F)(F)F				
> 50 µM	COc1ccc(/C=C2\C(c3ccc(Cl)cc3)=NN=C2C(F)(F)F)cc1	33.4%	69.1%	405 µmol/kg	
> 50 µM	Oc1ccc(/C=C2\C(c3ccc(Cl)cc3)=NN=C2C(F)(F)F)cc1	35.3%	81.4%	370 µmol/kg	
> 50 µM	COc1ccc(/C=C2\C(c3ccc(Cl)cc3)=NN=C2C(F)(F)F)cc1OC	42%	88.7%	298 µmol/kg	
> 50 µM	O=[N+]([O-])c1ccc(/N=C/c2c(C(F)(F)F)nn(-c3ccccc3)c2-c2ccc(Cl)cc2)cc1	43.7%	86.7%	243 µmol/kg	
> 50 µM	O=[N+]([O-])c1cccc(/C=C2\C(c3ccc(Cl)cc3)=NN=C2C(F)(F)F)c1	37.6%	84.5%	318 µmol/kg	
> 50 µM	FC(F)(F)c1nn(-c2ccccc2)c(-c2ccc(Cl)cc2)c1/C=N/c1ccccc1Cl				
> 50 µM	FC(F)(F)C1=NN=C(c2ccc(Cl)cc2)/C1=C\c1ccco1				
> 50 µM	FC(F)(F)c1nn(-c2ccccc2)c(-c2ccc(Cl)cc2)c1/C=N/c1ccc(Br)cc1	25.2%	61.1%	335 µmol/kg	
> 50 µM	O=C(/C(=C/c1ccco1)C(=O)C(F)(F)F)c1ccc(Cl)cc1				
> 50 µM	N#CC(C#N)=Cc1c(C(F)(F)F)nn(-c2ccccc2)c1-c1ccc(Cl)cc1				
> 50 µM	FC(F)(F)c1[nH]nc(-c2ccc(Cl)cc2)c1Cc1ccccc1				
> 50 µM	O=C(/C(=C/c1ccccc1O)C(=O)C(F)(F)F)c1ccc(Cl)cc1				
